Values belong to the molecule of their own block, whether it stands above or below them. Calls of active or inactive are those of the source. The rule behind the calls is not given here.
How the values were obtained:
Keap1/Nrf2 = Keap1/Nrf2 (Homo sapiens, UniProt Q14145)
Mus musculus [1] = assay: Antiinflammatory activity in LPS-induced C57BL/6 mouse model assessed as reduction in IFNgamma production at 10 mg/kg, ip treated for 3 days measured 24 hrs post last dose by ELISA; assay type: functional, organism-based; settings: time 4.0 day
How it was run: (§1)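 Female C57BL/6 mice (20 ± 2 g) got LPS 300 µg/kg IP, then 4 h later IP test compound (500 µL) daily for 3 days. Groups were saline control (n=3), LPS (n=8), LPS + 10 or 40 mg/kg (n=8 each) and LPS + dexamethasone 10 mg/kg IP (n=8). Sera were taken 24 h after the last dose, and IFN-γ, IL-1β, IL-6 and TNF-α were measured by ELISA kits.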

Mus musculus [2] = assay: Antiinflammatory activity in LPS-induced C57BL/6 mouse model assessed as reduction in IL6 production at 10 mg/kg, ip treated for 3 days measured 24 hrs post last dose by ELISA; assay type: functional, organism-based; settings: time 4.0 day
How it was run: as §1

Mus musculus [3] = assay: Antiinflammatory activity in LPS-induced C57BL/6 mouse model assessed as reduction in IL1beta production at 10 mg/kg, ip treated for 3 days measured 24 hrs post last dose by ELISA; assay type: functional, organism-based; settings: time 4.0 day
How it was run: as §1

Mus musculus [4] = assay: Antiinflammatory activity in LPS-induced C57BL/6 mouse model assessed as reduction in TNFalpha production at 10 mg/kg, ip treated for 3 days measured 24 hrs post last dose by ELISA; assay type: functional, organism-based; settings: time 4.0 day
How it was run: as §1

RAW264.7 [5] = assay: Antioxidant activity in LPS-induced mouse RAW264.7 cells assessed as restoration of SOD activity at 10 uM […]; assay type: functional, cell-based
[6] = Half life in Sprague-Dawley rat at 1 mg/kg, iv by LC-MS/MS analysis; assay type: ADME, organism-based; settings: in vivo
How it was run: (§2)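 Six male SD rats (180–220 g) received 1 mg/kg IV in normal saline with cosolvent. Plasma was obtained by centrifugation at 4 °C and 2000 rpm for 10 min, stored near −80 °C, and analysed by LC-MS/MS.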

[7] = Apparent volume of distribution during terminal phase in Sprague-Dawley rat at 1 mg/kg, iv by LC-MS/MS analysis; assay type: ADME, organism-based; settings: in vivo
How it was run: as §2

Mus musculus [8] = assay: Antiinflammatory activity in ip dosed LPS-induced C57BL/6 mouse model assessed as reduction in IFNgamma production treated for 3 days measured 24 hrs post last dose by ELISA; assay type: functional, organism-based; settings: time 4.0 day
How it was run: as §1

[9] = AUC (0 to t) in Sprague-Dawley rat at 1 mg/kg, iv by LC-MS/MS analysis; assay type: ADME, organism-based; settings: in vivo
Cytochrome P450 2C9 = Cytochrome P450 2C9 (Homo sapiens, UniProt P11712); assay: Inhibition of CYP2C9 in human liver microsomes preincubated for 10 mins followed by NADPH addition by LC-MS/MS analysis; assay type: ADME
[10] = AUC (0 to infinity) in Sprague-Dawley rat at 1 mg/kg, iv by LC-MS/MS analysis; assay type: ADME, organism-based; set-up: dose 1 mg/kg, route intravenous, time infinity; settings: in vivo
Mus musculus [11] = assay: Antiinflammatory activity in ip dosed LPS-induced C57BL/6 mouse model assessed as reduction in TNFalpha production treated for 3 days measured 24 hrs post last dose by ELISA; assay type: functional, organism-based; settings: time 4.0 day
How it was run: as §1

[12] = Intrinsic clearance in CD-1 rat liver microsomes preincubated for 5 mins followed by NADPH addition and measured after 45 mins by LC-MS/MS analysis; assay type: ADME, Microsome; settings: time 50 min
How it was run: (§3)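 CD-1 male rat liver microsomes in PBS were shaken 10 min at 37 °C, then DMSO compound solution (0.1 mM) was added. Plates were preincubated 5 min at 37 °C before NADPH was added to start the reaction; the 0-min samples were quenched with acetonitrile first. Ice-cold acetonitrile stopped reactions at 5, 15, 30 and 45 min. Clozapine was the reference; supernatants were analysed by LC-MS/MS.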

Cytochrome P450 1A2 = biological target: T1, Cytochrome P450 1A2 (Homo sapiens, UniProt P05177); assay: Inhibition of CYP1A2 in human liver microsomes preincubated for 10 mins followed by NADPH addition by LC-MS/MS analysis; assay type: ADME
T1 sequence (P05177 whole entry): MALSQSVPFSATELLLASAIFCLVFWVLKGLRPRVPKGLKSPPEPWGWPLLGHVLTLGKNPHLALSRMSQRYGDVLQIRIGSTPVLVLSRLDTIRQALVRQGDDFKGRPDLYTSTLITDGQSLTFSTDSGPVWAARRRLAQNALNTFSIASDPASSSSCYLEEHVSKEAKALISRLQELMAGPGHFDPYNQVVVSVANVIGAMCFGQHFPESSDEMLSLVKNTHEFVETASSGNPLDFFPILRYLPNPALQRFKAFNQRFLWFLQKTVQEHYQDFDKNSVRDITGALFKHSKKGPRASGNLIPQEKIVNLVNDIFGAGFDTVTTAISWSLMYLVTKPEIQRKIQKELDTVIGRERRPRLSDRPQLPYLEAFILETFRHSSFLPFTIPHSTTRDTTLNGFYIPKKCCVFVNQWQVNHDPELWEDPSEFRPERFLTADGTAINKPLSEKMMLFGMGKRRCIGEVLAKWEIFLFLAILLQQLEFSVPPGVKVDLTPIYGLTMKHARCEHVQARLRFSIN

[13] = Half life in CD-1 rat liver microsomes preincubated for 5 mins followed by NADPH addition and measured after 45 mins by LC-MS/MS analysis; assay type: ADME, Microsome; settings: time 50 min
How it was run: as §3

RAW264.7 [14] = assay: Antioxidant activity in mouse RAW264.7 cells assessed as inhibition of LPS-induced ROS generation at 10 uM measured after 12 hrs by CH2DCF-DA staining based fluorescence microscopic analysis; assay type: functional, cell-based
How it was run: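 RAW 264.7 cells were pretreated with LPS 1 µg/mL for 6 h, then given compound for 12 h. Cells were washed with PBS and stained with 10 µM c-H2DCF-DA for 20 min at 37 °C in the dark. ROS was imaged by live-cell fluorescence microscopy and quantified as mean fluorescence intensity. n = 3 independent observations, mean ± SEM.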

[15] = Hepatic clearance in CD-1 rat liver microsomes preincubated for 5 mins followed by NADPH addition and measured after 45 mins by LC-MS/MS analysis; assay type: ADME, Microsome
How it was run: as §3

RAW264.7 [16] = assay: Antioxidant activity in LPS-induced mouse RAW264.7 cells assessed as restoration of GSH to GSSG ratio at 10 uM measured after 12 hrs; assay type: functional, cell-based
How it was run: (§4)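 RAW 264.7 cells were pretreated with LPS 1 µg/mL for 6 h, then exposed to compound (1 or 10 µM) for a further 12 h. SOD activity (WST-8 kit), GSH-Px activity, MPO activity and the GSH/GSSG ratio were measured with commercial kits per the manufacturer's protocols. Data are mean ± SEM, n = 3 independent observations, one-way ANOVA.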

Cytochrome P450 2C19 = Cytochrome P450 2C19 (Homo sapiens, UniProt P33261); assay: Inhibition of CYP2C19 in human liver microsomes preincubated for 10 mins followed by NADPH addition by LC-MS/MS analysis; assay type: ADME
Cytochrome P450 2D6 = Cytochrome P450 2D6 (Homo sapiens, UniProt P10635); assay: Inhibition of CYP2D6 in human liver microsomes preincubated for 10 mins followed by NADPH addition by LC-MS/MS analysis; assay type: ADME
Mus musculus [17] = assay: Antiinflammatory activity in ip dosed LPS-induced C57BL/6 mouse model assessed as reduction in IL1beta production treated for 3 days measured 24 hrs post last dose by ELISA; assay type: functional, organism-based; settings: time 4.0 day
How it was run: as §1

RAW264.7 [18] = assay: Antioxidant activity in LPS-induced mouse RAW264.7 cells assessed as restoration of GSH-Px activity at 10 uM measured after 12 hrs; assay type: functional, cell-based
How it was run: as §4

RAW264.7 [19] = assay: Antioxidant activity in mouse RAW264.7 cells assessed as reversal in LPS-induced increase of MPO activity measured after 12 hrs; assay type: functional, cell-based
How it was run: as §4

[20] = Cmax in Sprague-Dawley rat at 1 mg/kg, iv by LC-MS/MS analysis; assay type: ADME, organism-based; set-up: route intravenous, dose 1 mg/kg; settings: in vivo
How it was run: as §2

Mus musculus [21] = assay: Antiinflammatory activity in ip dosed LPS-induced C57BL/6 mouse model assessed as reduction in IL6 production treated for 3 days measured 24 hrs post last dose by ELISA; assay type: functional, organism-based; settings: time 4.0 day
How it was run: as §1

Cytochrome P450 3A4 = Cytochrome P450 3A4 (Homo sapiens, UniProt P08684); assay: Inhibition of CYP3A4 in human liver microsomes preincubated for 10 mins followed by NADPH addition by LC-MS/MS analysis; assay type: ADME
Chain of Cytochrome P450 3A4 (P08684 whole entry): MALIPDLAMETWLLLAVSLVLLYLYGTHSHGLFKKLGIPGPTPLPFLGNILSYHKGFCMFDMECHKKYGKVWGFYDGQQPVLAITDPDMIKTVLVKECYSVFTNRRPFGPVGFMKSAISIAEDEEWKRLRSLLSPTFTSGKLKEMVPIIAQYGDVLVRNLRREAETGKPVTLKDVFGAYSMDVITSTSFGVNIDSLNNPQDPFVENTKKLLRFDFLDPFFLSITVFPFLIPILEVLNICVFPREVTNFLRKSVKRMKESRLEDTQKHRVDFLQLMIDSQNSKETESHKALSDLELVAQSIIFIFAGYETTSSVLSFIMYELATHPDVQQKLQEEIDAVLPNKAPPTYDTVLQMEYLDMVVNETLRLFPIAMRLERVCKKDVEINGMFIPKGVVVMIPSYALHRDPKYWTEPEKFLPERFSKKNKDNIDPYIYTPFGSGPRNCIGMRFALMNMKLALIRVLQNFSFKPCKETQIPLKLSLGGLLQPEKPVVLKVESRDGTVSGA

Chain of Keap1/Nrf2 (Q16236 whole entry): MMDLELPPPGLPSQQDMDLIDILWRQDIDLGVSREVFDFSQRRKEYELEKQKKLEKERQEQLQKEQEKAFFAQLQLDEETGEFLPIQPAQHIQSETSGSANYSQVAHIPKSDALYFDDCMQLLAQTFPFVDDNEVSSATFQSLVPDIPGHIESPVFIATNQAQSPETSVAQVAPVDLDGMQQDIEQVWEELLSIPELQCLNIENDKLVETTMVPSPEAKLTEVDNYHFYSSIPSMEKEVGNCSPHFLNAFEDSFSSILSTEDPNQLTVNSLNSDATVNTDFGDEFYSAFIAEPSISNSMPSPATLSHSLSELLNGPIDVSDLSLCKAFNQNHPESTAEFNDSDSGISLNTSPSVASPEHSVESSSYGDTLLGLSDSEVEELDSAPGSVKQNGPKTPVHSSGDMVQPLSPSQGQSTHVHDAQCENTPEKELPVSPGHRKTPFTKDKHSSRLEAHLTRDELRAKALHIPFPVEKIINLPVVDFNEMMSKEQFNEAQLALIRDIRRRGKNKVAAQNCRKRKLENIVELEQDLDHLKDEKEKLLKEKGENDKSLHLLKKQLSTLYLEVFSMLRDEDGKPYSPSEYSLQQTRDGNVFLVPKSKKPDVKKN
Chain of Keap1/Nrf2 (Q14145 whole entry): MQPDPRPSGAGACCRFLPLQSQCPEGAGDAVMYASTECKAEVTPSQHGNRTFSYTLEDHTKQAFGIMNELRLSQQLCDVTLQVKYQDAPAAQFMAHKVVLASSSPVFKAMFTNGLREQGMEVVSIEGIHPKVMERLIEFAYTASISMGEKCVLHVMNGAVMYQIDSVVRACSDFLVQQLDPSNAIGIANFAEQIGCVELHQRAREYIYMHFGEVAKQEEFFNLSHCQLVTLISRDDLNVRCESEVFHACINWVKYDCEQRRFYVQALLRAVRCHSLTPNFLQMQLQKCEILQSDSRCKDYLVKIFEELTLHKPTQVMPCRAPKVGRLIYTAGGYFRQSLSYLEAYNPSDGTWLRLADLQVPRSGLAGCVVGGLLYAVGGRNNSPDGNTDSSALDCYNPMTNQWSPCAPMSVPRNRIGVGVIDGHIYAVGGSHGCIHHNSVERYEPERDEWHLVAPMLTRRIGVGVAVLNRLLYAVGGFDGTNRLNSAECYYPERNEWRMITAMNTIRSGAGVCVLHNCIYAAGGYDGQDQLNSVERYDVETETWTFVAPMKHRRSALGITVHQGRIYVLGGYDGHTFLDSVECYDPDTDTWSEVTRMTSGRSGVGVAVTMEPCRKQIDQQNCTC
Chain of Cytochrome P450 2C19 (P33261 whole entry): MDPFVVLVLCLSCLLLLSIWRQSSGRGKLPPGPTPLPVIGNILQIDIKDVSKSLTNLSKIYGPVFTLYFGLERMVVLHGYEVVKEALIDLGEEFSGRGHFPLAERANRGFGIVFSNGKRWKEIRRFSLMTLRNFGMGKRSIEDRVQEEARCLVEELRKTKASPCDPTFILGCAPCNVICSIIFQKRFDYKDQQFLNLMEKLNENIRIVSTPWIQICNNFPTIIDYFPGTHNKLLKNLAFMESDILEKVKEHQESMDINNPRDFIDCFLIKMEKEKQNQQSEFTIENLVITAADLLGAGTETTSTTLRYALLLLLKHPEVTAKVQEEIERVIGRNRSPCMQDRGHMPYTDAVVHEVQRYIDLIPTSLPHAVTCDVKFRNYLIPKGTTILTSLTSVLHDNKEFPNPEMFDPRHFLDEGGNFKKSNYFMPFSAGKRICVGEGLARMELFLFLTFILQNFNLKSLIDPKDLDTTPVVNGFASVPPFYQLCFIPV
Chain of Cytochrome P450 2D6 (P10635 whole entry): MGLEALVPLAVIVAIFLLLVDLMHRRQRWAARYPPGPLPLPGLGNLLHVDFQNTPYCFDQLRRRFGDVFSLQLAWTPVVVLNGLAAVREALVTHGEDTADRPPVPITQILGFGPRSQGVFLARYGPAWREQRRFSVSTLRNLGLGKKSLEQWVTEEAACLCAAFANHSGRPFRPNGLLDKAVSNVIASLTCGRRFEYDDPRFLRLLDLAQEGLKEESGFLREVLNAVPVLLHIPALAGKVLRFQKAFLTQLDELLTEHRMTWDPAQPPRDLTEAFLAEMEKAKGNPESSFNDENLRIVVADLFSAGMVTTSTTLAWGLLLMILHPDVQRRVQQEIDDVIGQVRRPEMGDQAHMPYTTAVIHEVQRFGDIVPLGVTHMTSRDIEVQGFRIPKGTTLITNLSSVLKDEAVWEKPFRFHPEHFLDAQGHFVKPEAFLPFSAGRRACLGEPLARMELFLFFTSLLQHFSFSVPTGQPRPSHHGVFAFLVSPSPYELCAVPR
Chain of Cytochrome P450 2C9 (P11712 whole entry): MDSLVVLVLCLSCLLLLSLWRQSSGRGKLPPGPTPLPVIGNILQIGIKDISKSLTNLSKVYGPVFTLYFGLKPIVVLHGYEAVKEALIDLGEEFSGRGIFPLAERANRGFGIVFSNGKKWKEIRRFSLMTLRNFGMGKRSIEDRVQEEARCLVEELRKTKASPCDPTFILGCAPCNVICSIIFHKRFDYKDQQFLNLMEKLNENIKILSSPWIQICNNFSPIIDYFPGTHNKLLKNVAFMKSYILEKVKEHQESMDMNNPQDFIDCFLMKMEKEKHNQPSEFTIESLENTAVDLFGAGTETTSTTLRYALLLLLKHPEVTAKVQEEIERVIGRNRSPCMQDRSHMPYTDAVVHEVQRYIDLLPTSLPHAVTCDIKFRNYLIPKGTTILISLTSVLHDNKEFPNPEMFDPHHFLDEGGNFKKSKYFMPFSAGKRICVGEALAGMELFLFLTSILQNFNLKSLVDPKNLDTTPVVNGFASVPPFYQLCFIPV

Structure (SMILES): C[C@@H]1C[C@H]2[C@@H]3CCC4=CC(=O)C=C[C@]4(C)[C@@]3(F)[C@@H](O)C[C@]2(C)[C@@]1(O)C(=O)CO
Activity (Mus musculus [1]): Active
Activity (Mus musculus [2]): Active
Activity (Mus musculus [3]): Active
Activity (Mus musculus [4]): Active

Structure (SMILES): O=C(O)CN(c1ccc(OC(C(=O)O)c2ccccc2)c2ccccc12)S(=O)(=O)c1ccccc1 (configuration not stated)
IC50 (Keap1/Nrf2): 17800 nM

Structure (SMILES): O=C(O)CN(c1ccc(OC(C(=O)O)c2ccccc2)c2ccccc12)S(=O)(=O)c1ccc(Br)cc1 (configuration not stated)
IC50 (Keap1/Nrf2): 2970 nM

Structure (SMILES): Cc1ccc(S(=O)(=O)N(CC(=O)O)c2ccc(OC(C(=O)O)c3ccccc3)c3ccccc23)cc1 (configuration not stated)
IC50 (Keap1/Nrf2): 2690 nM

Structure (SMILES): Cc1cc(C)c(S(=O)(=O)N(CC(=O)O)c2ccc(OC(C(=O)O)c3ccc(OC(C)C)cc3)c3ccccc23)c(C)c1 (configuration not stated)
IC50 (Keap1/Nrf2): 500 nM

Structure (SMILES): O=C(O)CN(c1ccc(OC(C(=O)O)c2ccccc2)c2ccccc12)S(=O)(=O)c1ccc(Cl)cc1 (configuration not stated)
IC50 (Keap1/Nrf2): 7640 nM

Structure (SMILES): O=C(O)CN(c1ccc(OC(C(=O)O)c2ccccc2)c2ccccc12)S(=O)(=O)c1ccc(OC(F)(F)F)cc1 (configuration not stated)
IC50 (Keap1/Nrf2): 5840 nM

Structure (SMILES): O=C(O)CN(c1ccc(OC(C(=O)O)c2ccccc2)c2ccccc12)S(=O)(=O)c1cccc2ccccc12 (configuration not stated)
IC50 (Keap1/Nrf2): 780 nM

Structure (SMILES): NC(=O)c1ccc(S(=O)(=O)N(CC(=O)O)c2ccc(OC(C(=O)O)c3ccccc3)c3ccccc23)cc1 (configuration not stated)
IC50 (Keap1/Nrf2): 2690 nM

Now from value to molecule, other results behind:

IC50 (Keap1/Nrf2): 430 nM
Structure (SMILES): Cc1cc(C)c(S(=O)(=O)N(CC(=O)O)c2ccc(OC(C(=O)O)c3ccc(Br)cc3)c3ccccc23)c(C)c1 (configuration not stated)

IC50 (Keap1/Nrf2): 190 nM
Structure (SMILES): Cc1cc(C)c(S(=O)(=O)N(CC(=O)O)c2ccc(OC(C(=O)O)c3ccc(Cl)cc3)c3ccccc23)c(C)c1 (configuration not stated)

IC50 (Keap1/Nrf2): 170 nM
Structure (SMILES): Cc1cc(C)c(S(=O)(=O)N(CC(=O)O)c2ccc(OC(C(=O)O)c3ccc(F)cc3)c3ccccc23)c(C)c1 (configuration not stated)

IC50 (Keap1/Nrf2): 980 nM
Structure (SMILES): CC(=O)Nc1ccc(C(Oc2ccc(N(CC(=O)O)S(=O)(=O)c3c(C)cc(C)cc3C)c3ccccc23)C(=O)O)cc1 (configuration not stated)

IC50 (Keap1/Nrf2): 150 nM
Structure (SMILES): CCOc1ccc(C(Oc2ccc(N(CC(=O)O)S(=O)(=O)c3c(C)cc(C)cc3C)c3ccccc23)C(=O)O)cc1 (configuration not stated)

IC50 (Keap1/Nrf2): 1190 nM
Structure (SMILES): Cc1cc(C)c(S(=O)(=O)N(CC(=O)O)c2ccc(OC(C(=O)O)c3ccc(C(F)(F)F)cc3)c3ccccc23)c(C)c1 (configuration not stated)

IC50 (Keap1/Nrf2): 19000 nM
Structure (SMILES): Cc1cc(C)c(S(=O)(=O)N(CC(=O)O)c2ccc(OC(C(=O)O)c3ccc(C(C)(C)C)cc3)c3ccccc23)c(C)c1 (configuration not stated)

IC50 (Keap1/Nrf2): 160 nM
Structure (SMILES): Cc1cc(C)c(S(=O)(=O)N(CC(=O)O)c2ccc(OC(C(=O)O)c3ccc(O)cc3)c3ccccc23)c(C)c1 (configuration not stated)

t1/2 [6]: 1.72 h
Vz/F [7]: 953 mL/kg
AUC(0-t) [9]: 2550 ng·h/mL
IC50 (Cytochrome P450 2C9): > 10 µM
AUC [10]: 2649 ng·h/mL
CLint at […] [12]: 1.57 µL/min/mg
IC50 (Cytochrome P450 1A2): > 10 µM
half-life at […] [13]: 630 min
CLhep predicted at […] [15]: 2.69 mL/min/kg
IC50 (Cytochrome P450 2C19): > 10 µM
IC50 (Cytochrome P450 2D6): > 10 µM
Cmax [20]: 15100 ng/mL
IC50 (Cytochrome P450 3A4): > 10 µM
Structure (SMILES): COc1ccc(C(Oc2ccc(N(CC(=O)O)S(=O)(=O)c3c(C)cc(C)cc3C)c3ccccc23)C(=O)O)cc1 (configuration not stated)
Activity (RAW264.7 [5]): Active
Activity (Mus musculus [8]): Dose-dependent effect
Activity (Mus musculus [11]): Dose-dependent effect
inhibition (RAW264.7 [14]): Dose-dependent effect
Activity (RAW264.7 [16]): Active
Activity (Mus musculus [17]): Dose-dependent effect
Activity (RAW264.7 [18]): Active
Activity (RAW264.7 [19]): Dose-dependent effect
Activity (Mus musculus [21]): Dose-dependent effect
